Columns and labels:
Liver microsomes = test: Intrinsic clearance in human liver microsomes; assay type: ADME, Microsome
Summary of the method: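 Metabolic depletion in pooled human liver microsomes (0.1 mg/mL protein), substrate 0.3 μmol/L, final DMSO 0.01%. Matrix: 100 mmol/L phosphate pH 7.4 with 0.1 mmol/L EDTA. Reaction started with an NADPH-generating system (β-NADP+, G6P, MgCl2, G6PDH) and run at 37 °C for 0 and 15 min. Quenched with acetonitrile/methanol plus internal standard; analysed by LC/MS/MS.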

[1] = Oral bioavailability in Sprague-Dawley rat at 10 mg/kg; assay type: ADME, organism-based; details: in vivo
Summary of the method: (§1)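 Fasted male Sprague-Dawley rats, n = 3 per route. IV dose 3 mg/kg from a 3 mg/mL solution in 1% ethanol–0.1 mol/L HCl–glucose. PO dose 10 mg/kg from a 2 mg/mL solution in 5% ethanol–0.1 mol/L HCl–glucose. Jugular blood sampled at 0.083 (iv only), 0.25, 0.5, 1, 2, 4, 6 and 8 h. Plasma deproteinized with acetonitrile plus internal standard, quantified by LC/MS/MS. Mean ± SEM of three animals.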

[2] = AUC in Sprague-Dawley rat at 10 mg/kg, po; assay type: ADME, organism-based; set-up: dose 10 mg/kg, route oral; details: plasma; summary of the method: as §1
[3] = Tmax in Sprague-Dawley rat at 10 mg/kg, po; assay type: ADME, organism-based; set-up: dose 10 mg/kg, route oral; details: in vivo; summary of the method: as §1
[4] = Cmax in Sprague-Dawley rat at 10 mg/kg, po; assay type: ADME, organism-based; set-up: dose 10 mg/kg, route oral; details: in vivo; summary of the method: as §1
[5] = AUC in Sprague-Dawley rat at 3 mg/kg, iv; assay type: ADME, organism-based; set-up: dose 3 mg/kg, route intravenous; details: plasma; summary of the method: as §1
[6] = Half life in Sprague-Dawley rat at 3 mg/kg, iv; assay type: ADME, organism-based; set-up: dose 3 mg/kg, route intravenous; details: in vivo; summary of the method: as §1
[7] = Volume of distribution at steady state in Sprague-Dawley rat at 3 mg/kg, iv; assay type: ADME, organism-based; set-up: dose 3 mg/kg, route intravenous; details: in vivo, read-out: Vdss; summary of the method: as §1
[8] = Plasma clearance in Sprague-Dawley rat at 3 mg/kg, iv; assay type: ADME, organism-based; set-up: dose 3 mg/kg, route intravenous; summary of the method: as §1

SMILES | intrinsic clearance (Liver microsomes) | further results
COCc1cc(OC)c(-c2csc3c(N(CC4CC4)CC4(F)CCOCC4)c(OC)nn23)c(OC)c1 | 550 µL/min/mg | –
COCc1cc(OC)c(-c2csc3c(N(CC4CC4)CC4CCCOC4)c(OC)nn23)c(OC)c1 (configuration not stated) | 550 µL/min/mg | –
COCc1cc(OC)c(-c2csc3c(N(CC4CC4)CC4CCCCO4)c(OC)nn23)c(OC)c1 (configuration not stated) | 870 µL/min/mg | –
COCc1cc(OC)c(-c2csc3c(N(CC4CC4)CC4CCOC4)c(OC)nn23)c(OC)c1 (configuration not stated) | 530 µL/min/mg | –
COCc1cc(OC)c(-c2csc3c(N(CC4CC4)CC4CCCO4)c(OC)nn23)c(OC)c1 (configuration not stated) | 1020 µL/min/mg | –
COCCN(CC1CC1)c1c(OC)nn2c(-c3c(OC)cc(COC)cc3OC)csc12 | 960 µL/min/mg | –
COCc1cc(OC)c(-c2csc3c(N(C(C)C)C4CCOCC4)c(OC)nn23)c(OC)c1 | 670 µL/min/mg | –
CCCN(c1c(OC)nn2c(-c3c(OC)cc(C#N)cc3OC)csc12)C1CCOCC1 | 150 µL/min/mg | –
CCCN(c1c(OC)nn2c(-c3c(Cl)cc(COC)cc3OC)csc12)C1CCOCC1 | 370 µL/min/mg | –
CCCCN(c1c(OC)nn2c(-c3c(OC)cc(COCC)cc3OC)csc12)C1CCOCC1 | 220 µL/min/mg | bioavailability [1]: 23%; AUC [2]: 1240 ng·h/mL; Tmax [3]: 0.5 h; Cmax [4]: 540 ng/mL; AUC [5]: 1580 ng·h/mL; half-life [6]: 5.2 h; Vd [7]: 6.32 L/kg; clearance [8]: 32.2 mL/min/kg
CCCCN(c1c(OC)nn2c(-c3c(OC)cc(C#N)cc3OC)csc12)C1CCOCC1 | 150 µL/min/mg | –

More lines, main results first:

intrinsic clearance (Liver microsomes) | SMILES | further results
460 µL/min/mg | COCc1cc(OC)c(-c2csc3c(N(CC4CCOCC4)CC4CC4)c(OC)nn23)c(OC)c1 | –
180 µL/min/mg | COCc1cc(OC)c(-c2csc3c(N(CC4CC4)C4CCOCC4)c(OC)nn23)c(OC)c1 | –
200 µL/min/mg | CCN(c1c(OC)nn2c(-c3c(OC)cc(COC)cc3OC)csc12)C1CCOCC1 | –
220 µL/min/mg | CCCN(c1c(OC)nn2c(-c3c(OC)cc(COC)cc3OC)csc12)C1CCOCC1 | –
180 µL/min/mg | COCc1cc(OC)c(-c2csc3c(N(CCC4CC4)C4CCOCC4)c(OC)nn23)c(OC)c1 | –
200 µL/min/mg | CCCCN(c1c(OC)nn2c(-c3c(OC)cc(COC)cc3OC)csc12)C1CCOCC1 | –
360 µL/min/mg | COCc1cc(OC)c(-c2csc3c(N(CC(C)C)C4CCOCC4)c(OC)nn23)c(OC)c1 | –
340 µL/min/mg | CCCN(c1c(OC)nn2c(-c3c(OC)cc(COCC)cc3OC)csc12)C1CCOCC1 | –
